Screening data: PubChem, Broad Institute
CAL PDZ FP-1: blocks peptide binding to human CAL PDZ domain. Q9HD26. 0.02% of 330,000 active. AID 504414. inhibition, % at 20 µM. purified CAL PDZ, TMR-peptide fluorescence polarization, 1 h;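 active means highest replicate inhibition of at least 40%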;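 further: plate controls were DMSO neutral control wells for no effect and unlabeled competitor peptide control wells for full effect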
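material = purified tagged CAL PDZ domain construct (CerCALP) | compound dosing = 20 µM, one dose | times = 1 h at RT | measured by = fluorescence polarization from S- and P-plane intensities, G-factor corrected | read-out = inhibition from polarization loss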
SR-BI HDL uptake: inhibitors of mouse SR-BI mediated HDL lipid uptake. ldlA[mSR-BI] CHO cells, DiI-HDL uptake fluorescence, 3 h. 0.96% of 320,000 active. Q61009. inhibition, % at 12.5 µM;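 active means mean replicate inhibition of at least 70% and a set share of replicates each scoring 70 or more; inconclusive means meets just one of the two criteria; inactive means fails both criteria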;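 further: 0% = median of neutral control wells and 100% = median of positive control wells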
Target sequence (Q61009 whole entry, looked up): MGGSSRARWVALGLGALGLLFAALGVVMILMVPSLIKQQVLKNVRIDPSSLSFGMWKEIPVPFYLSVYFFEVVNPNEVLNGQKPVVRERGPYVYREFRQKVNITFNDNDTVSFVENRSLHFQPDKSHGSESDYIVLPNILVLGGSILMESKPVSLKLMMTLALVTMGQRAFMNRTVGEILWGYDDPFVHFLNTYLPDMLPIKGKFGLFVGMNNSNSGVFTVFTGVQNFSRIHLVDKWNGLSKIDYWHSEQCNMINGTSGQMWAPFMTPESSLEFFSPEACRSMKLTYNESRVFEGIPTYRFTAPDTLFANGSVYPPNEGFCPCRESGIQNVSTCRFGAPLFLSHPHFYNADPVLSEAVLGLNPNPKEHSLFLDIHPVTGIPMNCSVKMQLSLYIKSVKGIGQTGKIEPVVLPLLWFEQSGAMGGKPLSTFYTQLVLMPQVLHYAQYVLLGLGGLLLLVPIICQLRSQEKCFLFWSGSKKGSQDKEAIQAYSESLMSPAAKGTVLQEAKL
CAL PDZ FP-2: CAL PDZ (human) peptide binding inhibition | purified CAL PDZ, TMR-peptide fluorescence polarization, 1 h | inhibition, % at 24.9 µM | 0.92% of 300,000 active;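 active means mean inhibition of at least 30% with at least half of replicates also reaching 30%; inconclusive means no clear call, values can overlap the other calls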;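 further: 0% = DMSO neutral control and 100% = excess unlabeled competitor peptide PRC23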
SR-BI DiI-HDL act: SR-BI HDL lipid transfer activation; 0.096% of 320,000 active; AID 504775; CHO ldlA[mSR-BI] cells, DiI-HDL uptake fluorescence, 3 h; 100 = double the neutral-control signal; activation, % at 12.5 µM;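 active means mean replicate activation of at least 60% and every replicate at or above 60%; inconclusive means mean or all-replicate condition met, but not both; inactive means mean below 60% and not all replicates reaching 60%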;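 further: 0% = median plate neutral-control signal and 100% = twice that signal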
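system = CHO ldlA[mSR-BI] cells, LDL receptor-null, SR-BI overexpressing | medium = Ham's F12 with 0.5% BSA, HEPES 25 mM, pH 7.4 | probe or stimulus = DiI-HDL 10 µg/mL | compound dosing = single-point compound dose | incubation = compound exposure 3 h, 37 °C | technique = DiI fluorescence, bottom read | read-out = cell-associated DiI fluorescence as measure of HDL uptake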
dFosB activator: enhances mouse delta FosB homodimer DNA binding. P13346. purified delta FosB, TAMRA-CDK5 oligo fluorescence polarization; percent of positive-control signal above neutral wells. activation, % at 25 µM. 0.99% of 340,000 active;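 active means mean activation above about 17%, with every replicate also reaching it, limit read from the data, passing the limit was not always enough; inconclusive means only one of the two conditions met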
Numbers without * were called inactive; ? = inconclusive; · = no result shown. A selection: hits, their analogues and other compounds. The true share with any hit is near 2.8%.

SMILES	CAL PDZ FP-1	SR-BI HDL uptake	CAL PDZ FP-2	SR-BI DiI-HDL act	dFosB activator
Cc1cc(C(=O)COC(=O)C2CCN(C(=O)c3ccc(Cl)cc3)CC2)c(C)n1CC1CCCO1 (centres undefined)	6	39	66*	-39	-5
CC(C)CNc1ncnc2c1sc1nc(N3CCOCC3)c3c(c12)CC(C)(C)OC3	-2	12	1	-12	-4
CCCn1c(N)c(C(=O)COC(=O)/C=C/c2ccc(OC(F)F)c(OC)c2)c(=O)[nH]c1=O	0	39	8	-39	22*
COc1cccc(/C=N/NC(=O)C(=O)Nc2ccccc2OC(F)(F)C(F)F)c1O	-3	110*	2	-110	2
Cc1cc(CN2CCC(N3CCC(C(=O)NC4CC4)CC3)CC2)cc(C)c1O	-1	-8	-1	8	0
COc1ccccc1CNc1nc(-c2cc(C)n(C)c2C)cs1	2	14	2	-14	18*
COc1ccc(OCC(=O)Nc2ccc3c(c2)C(=O)NC3=O)cc1	0	-8	-6	8	0
O=C(Nc1cc(C(F)(F)F)ccc1Cl)c1ccc(NC(=O)C(F)(F)F)cc1	-2	53	-4	-53	?
N#Cc1ccc(CSCC(=O)NN=C2CCCC2)cc1	-1	5	-3	-5	-4
Nc1nc2c(c(=O)[nH]1)C(c1ccccc1)C1=C(N2)c2ccccc2C1=O (centres undefined)	2	-9	15	9	3
N#CC(=C(O)COC(=O)CCCNC(=O)c1ccc(Cl)cc1)c1nc2ccccc2[nH]1	1	7	-4	-7	-5
COc1ccccc1/C=C1\SC(=S)N(CCC(=O)NNC(=O)c2ccccc2O)C1=O	-1	124*	·	·	16
CCOC(=O)C1(C)NC(c2cc(OC)c(OC)c(OC)c2)C2C(=O)N(CC)C(=O)C21 (centres undefined)	-1	-3	67*	3	0
CC(C)[C@H](NC(=O)c1ccco1)C(=O)OCC(=O)Nc1cccc(F)c1	-1	-1	69*	1	-8
c1ccc(N2CCN(c3nc(NCc4ccco4)c4ccccc4n3)CC2)cc1	0	28	·	-28	45*
COc1cccc(NC(=O)Nc2ccncc2)c1	-3	-29	-3	29	-3
COc1cc(C2=NOC(C(=O)N3CCN(c4ccc(F)cc4)CC3)C2)cc(OC)c1OC (centres undefined)	0	79*	-1	-79	-8
O=C(/C=C/c1cccc([N+](=O)[O-])c1)NCCSCc1cccc(Cl)c1	0	-2	52*	2	2
CC1=CC2=C(OC1N(C)C)c1cccc3cccc(c13)C2=O (centres undefined)	·	-6	39*	6	-13
CC(=O)Nc1ccc(S(=O)(=O)N[C@@H](C)C(=O)NC2CCCc3ccccc32)cc1 (some centres undefined)	-1	24	2	-24	-6
COc1cccc(CN2CCN(C(=S)NCc3ccc(Cl)cc3)CC2)c1	-1	23	-6	-23	-4
COc1ccccc1C(=O)Nc1cccc(S(=O)(=O)N2CCCC2)c1	-2	-19	-4	19	-11
O=C(CNC(=O)c1[nH]cnc1C(=O)NC(c1ccccc1)c1ccccc1)OCc1ccccc1	-1	-1	1	1	5
Cc1ccc(Cn2c(=S)[nH]c3ccc(N4CCOCC4)cc3c2=O)o1	-4	-10	-1	10	-6
Cc1cc(C)n(-c2ccc(C(=O)Nc3ccccc3N3CCOCC3)cc2)n1	-6	80*	·	-80	-2
SMILES	CAL PDZ FP-1	SR-BI HDL uptake	CAL PDZ FP-2	SR-BI DiI-HDL act	dFosB activator
Cc1cccc(Cn2c(N3CCN(C)CC3)nc3c2c(=O)n(C)c(=O)n3C)c1	-1	-33	·	33	-3
Cc1cc(C)c(NC(=O)CSc2nc3ccc(N4C(=O)c5ccccc5C4=O)cc3s2)c(C)c1	-2	74*	-2	-74	5
Cc1ccnc(NC(=S)NC(=O)c2ccco2)c1	-1	-64	-2	64*	-1
COc1ccc(C(=O)NCC(=O)N/N=C/C(C)=C/c2ccco2)cc1OC	0	85*	-3	-85	7
CN1CCCN(C(=O)CNC(=O)c2ccccc2F)CC1	-5	6	-3	-6	-8
CCOc1cc(/C=N/Nc2nc(-c3cccc(S(=O)(=O)N4CCCC4)c3)cs2)ccc1O	0	98*	-3	-98	-13
O=C(C1CC1)N1CCN(c2ccc(O)cc2)CC1	-2	-3	-4	3	-1
O=S(=O)(CC(O)COc1ccccc1Cl)c1ccccc1 (centres undefined)	0	5	·	-5	-2
CC[C@H]1C=C[C@@H](C(C(=O)OC)C(=O)OC)CN1C(C)=O	0	8	-3	-8	-6
CC(C)Cn1c(N)c(C(=O)COC(=O)C2Cc3ccccc3CN2S(C)(=O)=O)c(=O)n(C)c1=O (centres undefined)	-1	19	·	-19	-7
CCOc1ccccc1N(CC(=O)Nc1c(C)n(C)n(-c2ccccc2)c1=O)S(=O)(=O)c1ccccc1	-2	-71	-4	71*	-3
O=C(NC(=S)Nc1cccc(O)c1)c1ccco1	0	-13	-5	13	-8
Cc1ccc(Nc2cc(C)nc(NCc3ccccc3)n2)cc1	-3	-4	-1	4	?
O=C(COC(=O)c1n[nH]c2ccccc12)Nc1ccc([N+](=O)[O-])cc1	-3	7	-1	-7	14
COc1cccc(-c2cc(C(=O)N3CCN(C(=O)c4ccco4)CC3)on2)c1	-1	-8	0	8	-16
Cc1ccc(S(=O)(=O)N2CCN(C(=O)CN3C(=O)NC(C)(c4ccc5ccccc5c4)C3=O)CC2)cc1 (centres undefined)	-2	8	73*	-8	-4
COc1cccc(-n2cnc3sc(C)cc3c2=O)c1	-1	8	-3	-8	-7
CCC(=O)N1CCc2cc(Br)cc(S(=O)(=O)N3CCCCC3CC)c21 (centres undefined)	-1	2	74*	-2	-9
Cc1cc(Br)cc(Cl)c1OC(=O)c1ccncc1	-2	6	47*	-6	4
O=C(Nc1ccc([N+](=O)[O-])cn1)c1cc(-c2cccc(Cl)c2)nc2ccccc12	-3	77*	-1	-77	6
C#CCOCCOCCOCCNc1nc(N2CCN(C(=O)C([C@@H](C)CC)n3cc(C(N)CC(C)C)nn3)CC2)nc(N2CCN(C(=O)[C@H](CCC(=O)O)n3cc(C(N)Cc4ccc(O)cc4)nn3)CC2)n1 (some centres undefined)	0	0	-2	0	-12
O=C(NCc1cccnc1)c1ccc(NC(=O)c2ccco2)cc1	-1	-12	135*	12	-10
CC(C)CCN1C(=O)c2ccc(C(=O)Nc3ccc(Br)cc3C(=O)O)cc2C1=O	-1	-1	·	1	1
c1cc(-c2nnc(-c3ccncc3)o2)ccn1	·	-10	49*	10	-8
